pPAFAH inh – pPAFAH (human) enzyme inhibition. recombinant pPAFAH, FP-rhodamine probe fluorescence polarization. inhibition, % at 3.39 µM. 330,000 tested, 1.5% active;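 active means inhibition above the mean inhibition across the screen plus 3 SD, cut at about 25% in these data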;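 further: inhibitors block binding of the rhodamine activity-based probe so polarization drops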
ASAP1 GAP inh – ASAP1 ArfGAP inhibition; Q9ULH1; ASAP1-stimulated ARF1 GTP hydrolysis, GDP FP detection; inhibition, % at 16.5 µM; 360,000 tested, 0.19% active; AID 624377; in the data active means inhibition above about 25%
ARFGAP1 inhibitor – inhibits rat ARF GTPase activating protein 1; Arfgap1-stimulated ARF1 GTP hydrolysis, GDP FP detection; inhibition, % at 16.5 µM; 360,000 tested, 0.26% active;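 active means inhibition above a per-plate limit, mean inhibition of low control wells plus 3 SD, cut at about 25% in these data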
Target sequence (Q62848 1-136 limits assumed): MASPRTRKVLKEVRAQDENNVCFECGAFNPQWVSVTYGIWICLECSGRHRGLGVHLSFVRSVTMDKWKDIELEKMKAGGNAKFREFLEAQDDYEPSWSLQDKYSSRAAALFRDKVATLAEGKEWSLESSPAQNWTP
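Assay system: purified rat His6-Arfgap1 residues 1-136 (GAP domain); Reagent: human Δ17 ARF1 bound to GTP; Dosing: 16.5 µM single point, 1.26% DMSO; Times: GTP hydrolysis reaction 2 h at 25 °C; Signal: FP, GDP Alexa 633 tracer displaced from anti-GDP antibody, 620/688 nm; Measure: % inhibition from polarization.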
PAFAH2 inh – inhibitors of human PAFAH2; Q99487; recombinant PAFAH2, FP-rhodamine activity probe, fluorescence polarization; inhibition, % at 3.39 µM; 340,000 tested, 0.99% active; AID 492956;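 active means inhibition above the mean over all tested compounds plus 3 SD, cut at about 30% in these data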;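 further: inhibitors block probe labeling of enzyme so polarization drops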
PAFAH1B2 FP inh – inhibitors of human PAFAH1B2. recombinant PAFAH1B2, FP-rhodamine activity probe, fluorescence polarization. inhibition, % at 3.39 µM. 340,000 tested, 1.2% active. AID 492953;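 active means inhibition above the mean of all tested compounds plus 3 SD, cut at about 24% in these data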
Target sequence (P68402 whole entry, looked up): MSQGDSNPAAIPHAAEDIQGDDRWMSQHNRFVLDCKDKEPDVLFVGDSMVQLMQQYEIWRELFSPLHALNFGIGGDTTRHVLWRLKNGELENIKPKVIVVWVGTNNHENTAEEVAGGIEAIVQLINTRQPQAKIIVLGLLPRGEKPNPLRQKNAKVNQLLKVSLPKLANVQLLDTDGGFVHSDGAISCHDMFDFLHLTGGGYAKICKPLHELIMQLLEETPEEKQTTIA
PAFAH1B3 inh – PAFAH1B3 (human) inhibition; Q15102; recombinant PAFAH1B3, FP-rhodamine probe, fluorescence polarization; inhibition, % at 3.39 µM; 340,000 tested, 0.28% active;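 active means inhibition above the screen-wide average of all tested compounds plus 3 SD, cut at about 25% in these data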
Target sequence (Q15102 whole entry, looked up): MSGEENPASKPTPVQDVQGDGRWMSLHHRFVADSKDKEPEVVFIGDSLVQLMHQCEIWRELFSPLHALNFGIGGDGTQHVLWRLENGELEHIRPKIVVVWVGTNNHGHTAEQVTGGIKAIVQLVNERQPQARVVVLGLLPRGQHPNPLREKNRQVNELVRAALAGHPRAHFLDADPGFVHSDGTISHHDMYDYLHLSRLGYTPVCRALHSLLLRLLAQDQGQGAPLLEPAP
Numbers stand for hits; – = inactive; · = not tested or not shown. An excerpt weighted towards active compounds, which were near 2.8% of everything screened.

SMILES	pPAFAH inh	ASAP1 GAP inh	ARFGAP1 inhibitor	PAFAH2 inh	PAFAH1B2 FP inh	PAFAH1B3 inh
CCc1ccc(/C=C2\Oc3cc(OS(C)(=O)=O)ccc3C2=O)cc1	–	–	–	–	–	–
CCCCCCN1CCN(C2CN(Cc3cn(Cc4ccccc4)nn3)S(=O)(=O)C2)CC1 (stereo unspecified)	·	–	–	·	·	·
O=C(Cc1ccc(S(=O)(=O)N2CCOCC2)s1)Nc1nc2c(s1)CCCC2	32.5	–	–	–	–	–
Cc1ccc(N2CC(C(=O)OCC(=O)Nc3ccc(F)cc3F)CC2=O)cc1 (stereo unspecified)	–	–	–	–	–	–
O=C(Nc1sc(-c2ccccc2)cc1C(=O)O)c1ccccc1	–	–	–	–	32	–
C=CC[C@H](CC(=O)N(CCO)Cc1ccccc1)C(=O)N[C@@H](C)COC(=O)[C@@H](CC=C)Cc1ccc(F)cc1	–	–	–	–	26	–
O=C(CSCc1ccc(Cl)cc1)NCc1ccc2c(c1)OCO2	–	–	–	–	26.1	–
Cc1ccc(CNC(=O)COC(=O)CCOc2ccc(C)cc2)cc1	27	–	–	–	–	–
Cc1cc(C)cc(N(CC(=O)Nc2ccc(C(F)(F)F)cc2)S(=O)(=O)c2c(C)[nH]c(=O)[nH]c2=O)c1	28	–	–	–	–	–
O=c1c(Cc2ccc(Cl)cc2Cl)c(O)ccn1Cc1ccc(Cl)cc1	–	–	–	–	28	–
CSc1nc(-c2ccccc2)nc(C(C)C)n1	–	–	–	–	–	–
S=c1[nH]nc(-c2ccc(Cl)cc2)n1Cc1ccccc1	–	–	–	–	37	–
CCOC(=O)c1cc(C)sc1NC(=O)CN1CCN(C(=O)c2ccco2)CC1	26	–	–	–	–	–
COc1ccc(-c2cc(C#N)nc(N3CCN(C)CC3)n2)cc1	–	–	–	–	–	–
CCN(CC)c1ccc(/C=C2/C(=O)c3ccc(C(=O)O)cc3C2=O)cc1	28	–	–	–	–	–
CCOC(=O)Cc1cc(=O)n2[nH]c(-c3ccc(C)cc3)cc2n1	34	–	–	–	–	–
CCC(CO)Oc1cc(NCc2ccccc2Cl)c2ncn(C(C)C)c2c1 (stereo unspecified)	–	–	–	–	–	–
O=S(=O)(Nc1ncccn1)c1ccc(NC(=S)NCCc2ccc(Cl)cc2)cc1	–	–	–	–	44	–
COc1ccc(C2(C)NC(=O)N(CC(=O)Nc3ccc4[nH]c(=O)[nH]c4c3)C2=O)cc1 (stereo unspecified)	–	–	–	–	–	–
O=C(CNC(=O)c1nc[nH]c1C(=O)NCC(=O)OCc1ccccc1)OCc1ccccc1	–	–	–	–	–	–
CC(C)(C)C(=O)NC1CCN(CC(=O)Nc2ccc3c(c2)OCO3)CC1	–	–	–	–	–	–
COc1cc(/C=C(\C#N)c2nc3c(s2)CCCC3)ccc1O	35	·	·	·	·	·
O=C(Nc1cccnc1)c1ccc(S(=O)(=O)c2ccc(Cl)cc2)cc1	–	–	–	–	27	–
O=C(NCCc1ccccc1)C(=O)NCC1OCCN1S(=O)(=O)c1ccc(Br)cc1 (stereo unspecified)	–	–	–	–	–	–
CC(=O)Nc1sc(C)c(C)c1C(=O)OCC(=O)Nc1ccccc1C(F)(F)F	·	–	–	·	·	·
SMILES	pPAFAH inh	ASAP1 GAP inh	ARFGAP1 inhibitor	PAFAH2 inh	PAFAH1B2 FP inh	PAFAH1B3 inh
Cc1ccsc1C(=O)OCC(=O)N1C(C)CCCC1C (stereo unspecified)	–	–	–	–	–	–
CCOC(=O)C1=C(C)N=c2s/c(=C/c3ccco3)c(=O)n2C1c1cccc(OC)c1 (stereo unspecified)	33	·	·	·	·	·
COc1[nH]c(/N=C/c2ccccc2)c(C#N)c1C#N	–	–	–	83	81	82
COCCNC(=O)C1(C)CCCN(Cc2c(C)nn(-c3ccccc3)c2C)C1 (stereo unspecified)	·	–	–	·	·	·
CCOc1ccc(N2CC(C(=O)OCC(=O)NCc3ccccc3)CC2=O)cc1 (stereo unspecified)	27	–	–	–	–	–
CC(C)NC(=O)N(C)C[C@H]1Oc2ccc(NS(=O)(=O)c3cn(C)cn3)cc2C(=O)N([C@H](C)CO)C[C@@H]1C	–	–	–	–	–	–
NC(=O)NC(=O)COC(=O)c1ccc(OC(F)(F)F)cc1	–	–	–	–	–	–
N#Cc1ccc(C(=O)NC2CCCCCCC2)cc1	–	–	–	–	–	–
CC(=O)Nc1ccc(NC(=O)COC(=O)c2ccco2)cc1	–	–	–	–	–	–
CCOc1ccc(OCCC(=O)OCC(=O)Nc2ccc(Cl)cn2)cc1	25	–	–	–	–	–
O=C1Nc2ccc(F)cc2C12Nc1ccccc1-c1nnc(SCc3ccccc3)nc1O2 (stereo unspecified)	–	–	–	–	–	–
Cc1cc(C)cc(NC(=O)CSc2nc(=O)n3cc(C)ccc3n2)c1	24.9	–	–	–	–	–
COc1ccccc1CNC(=O)COC(=O)c1ccco1	–	–	–	–	–	–
C[C@H](OC(=O)NCc1ccc(C(F)(F)F)cc1)[C@@H]1O[C@@]2(C)CCC[C@@H]1O2	–	–	–	–	25	–
O=c1[nH]c2cc(Cl)ccc2c(O)c1-c1cccc(Oc2ccccc2)c1	–	–	–	–	32	–
CN1C[C@@H]2[C@@H]3C(=O)N(C)C(=O)[C@@H]3[C@](C)(C1=O)N2C(=O)c1ccc(C(C)(C)C)cc1	·	–	–	–	–	–
COc1ccc(CNC(=O)COC(=O)/C=C/c2ccc(Cl)cc2)cc1	–	–	–	–	–	–
O=C(CCC(=O)NNC(=O)COc1ccc(Br)cc1Br)NCc1ccccc1	27.1	–	–	·	·	·
CC(C)(C)OC(=O)N[C@H](C(=O)OC(C)(C)C)c1ccc(C(F)(F)F)cc1	–	–	–	–	–	–
COc1ccc(NC(=O)C2CCCN(S(=O)(=O)c3ccc4c(c3)CCCN4C(C)=O)C2)cc1 (stereo unspecified)	–	–	–	–	–	–
COc1cc(NC(=O)CN(c2cc(C)cc(C)c2)S(=O)(=O)c2c(C)[nH]c(=O)[nH]c2=O)cc(OC)c1	25	–	–	–	–	–
O=C(CS(=O)(=O)c1cn(Cc2ccc(Cl)cc2)c2ccccc12)N1CCCCC1	–	–	–	–	28	–
COc1ccc(S(=O)(=O)NCCOc2ccc(Cl)cc2)cc1	–	–	–	–	–	–
O=C(NCCc1ccc(Cl)cc1)C1CCC(=O)N(C2CCCCCC2)C1 (stereo unspecified)	–	–	–	–	–	–
CC(C)(C)c1ccc(S(=O)(=O)N(CCCN2CCOCC2)Cc2cccs2)cc1	32	–	–	30	–	–
CC(C(=O)Nc1ccc(O)cc1C(=O)O)N1C(=O)/C(=C\c2cccs2)SC1=S (stereo unspecified)	28	–	–	–	–	–
COc1ccc(CNC(=O)C2CCN(c3nc(-c4ccccc4)nc4c3CCC4)CC2)cc1	–	–	–	–	–	–
C/C(=N\O)c1ccco1	–	–	–	–	–	–
Cc1cc(C)cc(NC(=O)COC(=O)C2CC3C=CC2C3)c1 (stereo unspecified)	·	–	–	·	·	·

From PubChem BioAssay
